Screening results from PubChem BioAssay.
RORa inhibitor = blocks the human nuclear receptor RORA; inhibition, % at 10 µM; P35398; 0.43% of 65,000 active; CHO-K1 Gal4-RORA LBD luciferase reporter, luminescence;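 active means inhibition above the mean of all tested compounds plus 3 SD, cut at about 52% in these data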
Target sequence (P35398 whole entry, looked up, the tested form may be a part): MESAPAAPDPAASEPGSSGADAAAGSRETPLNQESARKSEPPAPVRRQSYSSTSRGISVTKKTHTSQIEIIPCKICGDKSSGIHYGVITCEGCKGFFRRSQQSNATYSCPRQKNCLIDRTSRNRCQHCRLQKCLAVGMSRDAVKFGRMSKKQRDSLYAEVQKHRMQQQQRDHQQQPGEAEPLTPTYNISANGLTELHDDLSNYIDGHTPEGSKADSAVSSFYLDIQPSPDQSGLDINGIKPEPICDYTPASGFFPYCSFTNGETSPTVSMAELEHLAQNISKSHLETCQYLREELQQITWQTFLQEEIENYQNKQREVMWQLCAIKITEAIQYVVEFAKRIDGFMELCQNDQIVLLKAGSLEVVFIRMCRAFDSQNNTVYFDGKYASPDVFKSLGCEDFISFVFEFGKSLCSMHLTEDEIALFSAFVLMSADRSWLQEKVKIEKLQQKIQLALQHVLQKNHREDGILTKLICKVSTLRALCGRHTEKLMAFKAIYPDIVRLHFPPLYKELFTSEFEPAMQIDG
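Test system – CHO-K1 Gal4-RORA LBD luciferase reporter cells · Schedule – 20 h at 37 °C · Signal – luminescence from basal luciferase reporter expression · Measure – percent inhibition of basal reporter luminescence, control-normalized · Control set – -RORA mock-transfected DMSO wells 100%, +RORA DMSO wells 0%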
Hits are given with their value; - = inactive. Many of the other results were omitted from the sample, so hits are more common in it than they were.

SMILES	RORa inhibitor
CC1CCN(C(=O)CN2C(=O)c3ccccc3S2(=O)=O)CC1	-
COc1ccccc1N1CCN(c2ncnc3c2oc2ccccc23)CC1	-
CCOc1ccc(CCN2C(=O)CCC2(C)C(=O)NC(C)CC)cc1OCC (stereo not drawn)	-
Clc1ccc(C2=Nn3c(nnc3-c3n[nH]c4c3CCC4)SC2)cc1	-
O=C(Nc1ccc(-c2nc3ccccc3o2)cc1)c1ccc2c(c1)OCO2	-
CN(C)C(=O)CCc1nc(-c2ccc(C(C)(C)C)cc2)no1	82
COc1cccc(C(=O)Nc2ccccc2N2CCCC2)c1	-
CC(=NC1CCCCC1)C1=C(O)c2ccccc2C1=O	-
CCS(=O)(=O)N1CCC(C(=O)NCCCN2CCCC2)CC1	-
COc1ccc(CCNS(=O)(=O)c2cn(C)c(=O)n(C)c2=O)cc1OC	-
CC(=O)N1CCCc2cc(S(=O)(=O)NCc3ccc(C)cc3)ccc21	-
O=C(COc1ccccc1)Nc1nc2ccccc2[nH]1	-
COC(=O)c1ccc(-c2nc(-c3cccs3)no2)cc1	52
O=C(CSc1nc2ccccc2[nH]1)N1CCCCC1	-
Cn1nc(CC(=O)Nc2ccc(N3CCN(C(=O)OC(C)(C)C)CC3)cc2)c2ccccc2c1=O	86
Cc1cccc2c1NC(C)CC2C (stereo not drawn)	-
COc1ccccc1NC(=O)COc1ccc(/C=N/n2cnnc2)cc1OC	-
CCOc1ccc(C2=Nn3c(nnc3-c3ccccc3OC)SC2)cc1	54
COc1ccc(C(=O)NC(=O)Nc2cc(C)ccn2)cc1	70
O=C(Nc1ccc(Cl)cc1)c1ccc2c(c1)OCO2	-
Cc1nnc(SC(=O)N2c3ccccc3Sc3ccccc32)s1	71
CC(=O)NC(CCS(C)(=O)=O)C(=O)Nc1cccc2ccccc12 (stereo not drawn)	-
CCOC(=O)c1[nH]c(C)c(C(=O)c2cc(F)ccc2F)c1C	-
CCOC(=O)c1[nH]c(C)c(C(=O)Nc2cccc(Cl)c2C)c1C	-
CCOc1ccccc1OCC(=O)Nc1ccc(S(=O)(=O)N(C)C)cc1	-
SMILES	RORa inhibitor
COc1ccc(CNc2cc(C)nc3ncnn23)c(OC)c1	67
CCNc1nc(N)c(C(=O)c2ccc(Cl)s2)s1	-
CC(C)(C)c1ccc(C(=O)N2CCC(C(=O)NCc3ccncc3)CC2)cc1	-
CCOC(=O)c1c(N)sc2c1CCC1C(=O)N(C3CCCCC3)C(=O)C21 (stereo not drawn)	-
COc1ccc(CNC(=O)CSc2nnnn2Cc2ccccc2)cc1	-
c1ccn2c(CNc3ncnc4sccc34)nnc2c1	-
C=CCn1c(SCC(=O)Nc2nccs2)nnc1-c1cc2cccc(OC)c2o1	-
CCOC(=O)c1ccccc1NC(=O)CSc1nnnn1C1CCCCC1	-
O=C1CN(C(=O)OCc2ccccc2)c2ccccc2N1	-
COC(=O)[C@@H](NC(=O)NC1CCCc2ccccc21)C(C)C (stereo partly drawn)	-
c1ccc(-c2noc(CN3CCN(c4ccccc4)CC3)n2)cc1	-
Cc1c(NC(=O)CCC(=O)N2CCCCC2)c(=O)n(-c2ccccc2)n1C	-
O=C1CCCN1CC(CN1CCOCC1)Sc1nc2ccccc2c(=O)n1-c1ccccc1 (stereo not drawn)	-
O=C(NCc1cccs1)C1CC(=O)N(c2ccc(F)cc2)C1 (stereo not drawn)	-
CC(=O)c1ccc(NC(=O)CSc2nnc(Cn3c(=O)sc4ccccc43)n2C)cc1	-
CC(C)(C)NC(=O)CSc1n[nH]c(=O)n1-c1ccccc1	-
CC(C)(C)c1ccc(-c2nnc(SCC(=O)O)n2N)cc1	-
Cc1ccnc(NC(=O)Nc2ccc(F)cc2)c1	-
COc1ccc(-c2nc(-c3ccccc3OC)no2)cc1OC	-
Cc1cc(NC(=O)C2CCN(S(=O)(=O)Cc3ccccc3)CC2)ccc1-n1cnnn1	-
Cc1csc(SCCn2c(N3CCCC3)nc3c2c(=O)[nH]c(=O)n3C)n1	-
Cc1ccc(S(=O)(=O)N(CC(=O)N2CCCC2)C2CCCCC2)cc1	-
c1ccc(-n2ncc3c(N4CCCCC4)ncnc32)cc1	62
O=C(CCCc1c[nH]c2ccccc12)N1CCN(c2ccc(N3CCOCC3)nn2)CC1	-
NCCCCCc1nnc(SCc2ccccc2Cl)o1	57
SMILES	RORa inhibitor
CCCN(Cc1ccccc1)S(=O)(=O)c1ccc(N2C(=O)CCC2=O)cc1	-
O=C1c2ccccc2C(=O)N1CNc1ccccc1	-
CCc1nn2c(=O)cc(N3CCN(c4cc(C)nc5ccccc45)CC3)nc2s1	-
Cc1ccccc1-n1c(=O)cc(N2CCN(C(=O)c3ccco3)CC2)[nH]c1=O	-
N#CNC1=NCN(Cc2ccccc2)CN1	-
COc1ccc(S(=O)(=O)Cc2ccc(C(=O)NCc3ccc(F)cc3)o2)cc1	-
CCOc1ccc(C(=O)Nc2ccc(Cl)cn2)cc1Cl	-
O=C(Cn1cnc2ccccc21)OCC(=O)N1CCc2ccccc2C1	-
O=C(c1ccc(Cl)cc1)N1CCCCC(Sc2nnc(-c3ccc4c(c3)OCO4)o2)C1=O (stereo not drawn)	76
O=c1oc2c3c4c(cc2cc1-c1nc2ccccc2[nH]1)CCCN4CCC3	-
CCCN1C(=O)c2ccc(C(=O)Nc3cc(C)on3)cc2C1=O	-
CC1CCN(C(=O)CSc2nnc(-c3ccc(S(=O)(=O)N4CCOCC4)cc3)n2C)CC1	-
Cc1nc2ccc(S(=O)(=O)NCC(=O)N3CCc4ccccc4C3)cc2s1	-
Cc1cc(NC(=O)c2ccco2)ncc1NC(=O)Cc1ccccc1	-
c1ccc(Oc2ccc(-n3cnnn3)cc2)cc1	-
CC(=O)c1cccc(-n2nnnc2SCC(=O)Nc2ccccc2N2CCCCC2)c1	-
O=c1nc(-c2ccccc2)cn[nH]1	-
O=C(NCCOc1ccccc1)c1ccc2c(c1)OCO2	63
Brc1ccc(-c2nc(-c3ccccc3)no2)o1	-
CC1CCCN(c2ncnc3c2cnn3-c2ccc(Cl)cc2)C1 (stereo not drawn)	84
CCOc1cccc(-c2nnc3sc(COc4ccc(Cl)cc4)nn23)c1	-
Cn1ccnc1-c1nc2ccccc2[nH]c1=O	-
CC(C)Cn1cc(C(=O)NCc2cccs2)c2c3ccccc3n(C)c2c1=O	-
O=S(=O)(Cc1ccccc1)N1CCc2ccccc21	-
CCCN1/C(=C(/C#N)C2=NS(=O)(=O)c3ccccc32)N(C)c2ccccc21	-
SMILES	RORa inhibitor
CCCCOc1ncnc2c1[nH]c1ccc(F)cc12	70
O=C(COc1ccccc1)n1nc(-c2ccc(Cl)cc2)nc1NCc1ccco1	-
CCc1ccc(NC(=O)N(CCCN2CCOCC2)C(C)c2cc3cccc(OC)c3o2)cc1 (stereo not drawn)	-
O=C(c1ccc2c(c1)OCO2)N1CCc2ccccc2C1	-
CCc1nn2cc(-c3ccccc3)nc2s1	66
Cc1nnc(SCC(=O)N2CCc3ccccc32)s1	-
CCOC(=O)CN1CC23C=CC(O2)C(C(=O)Nc2ccc(F)c(C)c2)C3C1=O (stereo not drawn)	-
O=c1cc(-c2c(F)c(F)c(F)c(F)c2F)oc2c(F)c(F)c(F)c(F)c12	84
CCOC(=O)N1CCC(N(C(=O)Nc2ccc(CC)cc2)C(C)CC)CC1 (stereo not drawn)	-
CCOC(=O)NC(Nc1nc2ccccc2s1)(C(=O)OCC)C(F)(F)F (stereo not drawn)	-
Cc1ccc(S(=O)(=O)Nc2cccc3ncccc23)s1	80
c1ccc(-c2noc(-c3ccc4ccccc4c3)n2)nc1	92
Nc1nnnn1/N=C/C(Br)=C/c1ccccc1	77
